TRPC4 potent: TRPC4 (mouse) allosteric potentiation; Q9QUQ5; HEK293 TRPC4beta/mu-opioid, DAMGO EC20, Fluo-4 Ca2+ flux; active compounds read high; B-score at 10 µM; 310,000 compounds, 0.42% hits; AID 2227;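 active = B-score of calcium response area above 5 SD of library B-scores, with initial fluorescence ratio within 5 SD of library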;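 also: B-score of integrated fluorescence ratio over time as area under calcium response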
FID counter: displaces DNA intercalator in HCV helicase counter-screen; DNA fluorescent intercalator displacement, fluorescence; inhibition, % at 7.9 µM; 290,000 compounds, 0.17% hits; in the data active = inhibition above about 37%;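 also: 0% = vehicle and 100% = reference compound; higher means more ethidium bromide displaced from hairpin DNA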
TRPC4 act: opens the mouse TRPC4 cation channel; Q9QUQ5; HEK293 TRPC4beta/mu-opioid, Fluo4 calcium fluorescence; active compounds read high; B-score at 10 µM; 310,000 compounds, 0.49% hits; AID 2237;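 active = B-score above 5 SD of library B-scores, and initial fluorescence ratio not above library mean plus 5 SD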;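 also: positive B-score marks a calcium rise read as TRPC4 activation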
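Incubation: 45 min room-temperature Fluo4 loading, 110 s read / System: HEK293 cells stably co-expressing mouse TRPC4beta and mu-opioid receptor / Signal: Fluo4 fluorescence, kinetic / Control set: buffer (low) and maximal DAMGO (high) / Measure: integrated baseline-normalised fluorescence ratio, converted to per-well B score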
TRPC6 activator: activates the mouse TRPC6 cation channel | B-score at 10 µM | AID 2550 | Q61143 | HEK293-TRPC6 membrane potential dye fluorescence; active compounds read high | 310,000 compounds, 0.13% hits;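 active = B-score of the integrated fluorescence ratio above library mean plus 3 SD, and starting fluorescence ratio within library mean plus 5 SD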;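 also: higher score means more depolarization so channel activation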
TRPC4 block: blocks the mouse TRPC4 cation channel | Q9QUQ5 | HEK293 TRPC4beta/mu-opioid, DAMGO-evoked Fluo4 calcium flux; active compounds read low | B-score at 10 µM | 300,000 compounds, 0.39% hits | AID 2247;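 active = B-score over 3 SD under the library average, no early fluorescence shift, positive overall ratio signal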
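Signal: kinetic Fluo4 fluorescence imaging of calcium influx. Material: stable TRPC4beta/mu-opioid receptor HEK293 cells. Probe or stimulus: DAMGO in two steps, submaximal then maximal.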
TRPC6 inh: inhibitors of mouse TRPC6 channel | Q61143 | HEK293-TRPC6, membrane potential dye, ACh-evoked depolarization; active compounds read low | B-score at 10 µM | 310,000 compounds, 1.1% hits | AID 2553;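 active = B-score under library mean minus 3 SD, initial fluorescence not abnormally high, positive integrated signal ratio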;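 also: B-score derived from integrated fluorescence ratio over the kinetic read; more negative B-score means stronger inhibition of depolarization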
HEK293 MPD ctr: checks TRPC6 modulator effects in parental HEK293 cells; membrane potential dye fluorescence; membrane potential signal change, % at 10 µM; shares compounds with TRPC6 inh; 2,400 compounds, 51% hits;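 active = membrane potential signal moves up or down beyond 5 SD from buffer-only wells, on both duplicate plates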
HEK293 MPD ctr 2: second check of TRPC6 modulator effects in parental HEK293 cells; shares compounds with TRPC6 inh; membrane potential dye fluorescence; after compound, maximal acetylcholine stimulation; 2,400 compounds, 14% hits; inhibition, % at 10 µM;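 active = membrane potential signal drops by more than 5 SD from the mean control signal, in both duplicate plates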;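 also: plate controls were acetylcholine ECmax control wells for no effect and buffer only wells for full effect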
TRPC4 ctr mod: selectivity of TRPC6 modulators against mouse TRPC4; shares compounds with TRPC6 inh; percent change from control (negative = decrease, positive = increase), % at 10 µM; 2,400 compounds, 69% hits; HEK293 TRPC4/mu-opioid, membrane potential fluorescence;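 active = membrane potential signal moved up or down beyond 5 SD of buffer control wells, in both duplicate plates, actives on both sides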;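 also: plate controls were assay buffer wells for no effect and DAMGO maximal-effect wells for full effect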
TRPC4 ctr inh 2: mouse TRPC4 off-target activity of TRPC6 modulators, second screen; shares compounds with TRPC6 inh; HEK293 TRPC4/mu-opioid, membrane potential dye fluorescence; stimulated with maximal-effect DAMGO; inhibition, % at 10 µM; 2,400 compounds, 55% hits;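 active = drop in membrane potential signal beyond 5 SD of the control wells in both duplicate plates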;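 also: TRPC4 counter screen for TRPC6 hits run under conditions tuned for TRPC6 not TRPC4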
TRPC6 inh conf: mouse TRPC6 inhibitor confirmation; 3,300 compounds, 43% hits; AID 488960; HEK293-TRPC6, membrane potential dye, ACh-evoked depolarization; shares compounds with TRPC6 inh; inhibition, % at 10 µM;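 active = fluorescence ratio falls more than 5 SD below the full-stimulation control mean, in both duplicate runs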;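 also: integrated fluorescence ratio of peak minus minimum over baseline after agonist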
TRPC6 act conf: confirmation of mouse TRPC6 activators. HEK293-TRPC6 membrane potential dye fluorescence, FDSS. shares compounds with TRPC6 inh. activation, % at 10 µM. 2,800 compounds, 11% hits;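 active = ratio signal rise beyond 5 SD above unstimulated control wells' mean, seen in both duplicate runs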;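 also: plate controls were buffer EC0 wells for no effect and acetylcholine ECmax response for full effect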
The depositor's hits bear a star; i = inactive; x = not tested or not shown. Rows were chosen to be rich in hits. Some 2.3% of all compounds tested hit in one or more screens of this group.

SMILES | TRPC4 potent | FID counter | TRPC4 act | TRPC6 activator | TRPC4 block | TRPC6 inh | HEK293 MPD ctr | HEK293 MPD ctr 2 | TRPC4 ctr mod | TRPC4 ctr inh 2 | TRPC6 inh conf | TRPC6 act conf
COC(=O)CC(N)c1ccc(OC)c2ccccc12 (configuration not stated) | i | 0.3 | i | i | i | -5.26* | i | i | i | i | i | i
CCOc1ccccc1N1CCN(C/C=C/c2ccc(N(C)C)cc2)CC1 | i | 3.2 | i | i | i | -6.48* | i | i | i | 66.5%* | 49.5%* | i
Cc1cccnc1NC(=O)c1ccc(Cl)c(S(=O)(=O)N2CCCCCC2)c1 | i | -31.5 | i | i | i | i | x | x | x | x | x | x
CCOC(=O)C1(C)/C(=N/Nc2ccccc2Cl)C(=O)C(=O)N1c1ccccc1 (configuration not stated) | i | 0.9 | i | i | i | -5.06* | -76.5%* | i | -21.0%* | 48.5%* | i | i
CCCNC(=O)Cn1c(=O)/c(=C\c2ccc(-c3ccc([N+](=O)[O-])cc3)o2)s/c1=C\C(=O)C(C)(C)C | i | -4.7 | i | 32.5* | i | i | 977.5%* | i | 274.0%* | i | i | 281.0%*
CCN1C(=NCCc2c[nH]c3ccccc23)N[C@@H](c2ccccc2)[C@H](C(=O)OC)[C@H]1C | i | 11.2 | i | i | i | i | x | x | x | x | x | x
O=C1CCC(C(=O)O)(c2ccccc2)C1 (configuration not stated) | i | 3.0 | i | i | i | -5.08* | i | i | i | i | i | i
CCC(=O)N(Cc1cc(=O)[nH]c2ccccc12)c1ccc(C)cc1C | i | -31.1 | i | i | i | i | x | x | x | x | x | x
COc1cc(C2C(C#N)=C(N)N(N(C)C)C3=C2C(=O)CC(C)(C)C3)ccc1O (configuration not stated) | i | -10.7 | i | i | i | i | x | x | x | x | x | x
CCn1c(=NC(=O)CSC(C)=O)sc2cc(OC)ccc21 | i | -18.1 | i | 16.6* | i | i | i | i | 9.0%* | i | x | 152.5%*
Cc1c(O)c(CN(C)C)cc2c1oc(=O)c1ccccc12 | i | 7.6 | i | i | i | -5.15* | -125.5%* | i | -27.5%* | i | i | i
Cc1nc2nc(SCC(=O)NCCCN3CCCC(C)C3)nn2c(C)c1Cc1ccccc1Cl (configuration not stated) | i | 26.0 | i | i | i | -6.74* | i | i | i | i | 49.0%* | x
O=C(/C=C/c1c(F)cccc1Cl)N1CCc2ccccc2C1 | i | -24.0 | i | i | i | i | x | x | x | x | x | x
